{"source": "ChEMBL document CHEMBL6078712", "about": "“Triterpenoid phthalimides as selective anti-cancer agents targeting mitochondrial apoptosis” (Eur J Med Chem, 2025)", "key": {"CCRF-CEM [1]": {"tested_on": "CCRF-CEM", "experiment": "Cytotoxicity against human CCRF-CEM cells assessed as inhibition of cell growth incubated for 72 hrs by MTS assay", "type": "functional, cell-based", "outline": "(§1)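 MTS assay on eight human cancer lines and two non-tumour fibroblast lines. IC50 is the concentration that inhibits cell growth by 50 %. SD typically up to 15 % of the mean.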"}, "[2]": {"experiment": "Cytotoxicity against human K562-Tax cells assessed as inhibition of cell growth incubated for 72 hrs by MTS assay", "type": "functional, cell-based", "outline": "as §1"}, "A549": {"tested_on": "A549", "experiment": "Cytotoxicity against human A549 cells assessed as inhibition of cell growth incubated for 72 hrs by MTS assay", "type": "functional, cell-based", "conditions": "A549, 72 h", "outline": "as §1"}, "[3]": {"experiment": "Stability in human plasma assessed as compound remaining at 2 uM incubated for 15 mins by RF-MS analysis", "type": "ADME, cell-free", "conditions": "read-out: Stability", "outline": "(§2)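 Human plasma stability, plasma protein binding and liver microsome stability, each run in triplicate. Error deviations below 10 %.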"}, "[4]": {"experiment": "Stability in human plasma assessed as compound remaining at 2 uM incubated for 60 mins by RF-MS analysis", "type": "ADME, cell-free", "conditions": "read-out: Stability", "outline": "as §2"}, "[5]": {"experiment": "Metabolic stability in human liver microsomes assessed as parent compound remaining at 2 uM incubated for 15 mins in presence of NADPH by RF-MS analysis", "type": "ADME, Microsome", "conditions": "read-out: Stability", "outline": "as §2"}, "CCRF-CEM [6]": {"tested_on": "CCRF-CEM", "experiment": "Induction of apoptosis in human CCRF-CEM cells assessed as viable cells at 1 times IC50 incubated for 24 hrs by Annexin V-FITC and PI staining based flow cytometric analysis (reference value: 97.4 %)", "type": "functional", "outline": "(§3)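 Washed in Ca2+-containing binding buffer, then stained 15 min at room temperature in the dark with Annexin V-FITC and propidium iodide (PI at half the kit-recommended level). Read at once by flow cytometry with a 488 nm laser, ≥10,000 cells. Debris excluded; quadrants viable, early apoptotic, late apoptotic/necrotic, necrotic. Three independent experiments.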"}, "CCRF-CEM [7]": {"tested_on": "CCRF-CEM", "experiment": "Induction of apoptosis in human CCRF-CEM cells assessed as viable cells at 5 times IC50 incubated for 24 hrs by Annexin V-FITC and PI staining based flow cytometric analysis (reference value: 97.4 %)", "type": "functional", "outline": "as §3"}, "CCRF-CEM [8]": {"tested_on": "CCRF-CEM", "experiment": "Induction of apoptosis in human CCRF-CEM cells assessed as early apoptotic cells at 5 times IC50 incubated for 24 hrs by Annexin V-FITC and PI staining based flow cytometric analysis (reference value: 2.1 %)", "type": "functional", "outline": "as §3"}, "CCRF-CEM [9]": {"tested_on": "CCRF-CEM", "experiment": "Induction of cell cycle arrest in human CCRF-CEM cells assessed as increase in accumulation of G0/G1 phase at 1 times IC50 incubated for 24 hrs by RNase/PI staining based flow cytometry", "type": "functional", "outline": "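Propidium iodide staining and flow cytometry with a 488 nm laser, ≥10,000 intact cells. Phase proportions compared with untreated cells; SEM of three independent experiments.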"}, "CCRF-CEM [10]": {"tested_on": "CCRF-CEM", "experiment": "Inhibition of DNA synthesis in human CCRF-CEM cells at 1 times IC50 incubated for 24 hrs by BrdU incorporation based flow cytometry", "type": "functional", "outline": "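Fixed in ice-cold 70 % ethanol, DNA denatured in 2 M HCl for 30 min, neutralised with borax. Stained with anti-BrdU plus FITC secondary, then PI/RNase A for 1 h. Flow cytometry; % BrdU-positive cells.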"}, "CCRF-CEM [11]": {"tested_on": "CCRF-CEM", "experiment": "Induction of apoptosis in human CCRF-CEM cells assessed as upregulation of BIM expression at 1 to 5 times IC50 incubated for 24 hrs by Western blotting analysis", "type": "functional, cell-based", "outline": "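30 µg protein per lane on SDS-PAGE, transferred to nitrocellulose, blocked in 5 % BSA/TBS-Tween. Primary antibodies overnight at 4 °C (Akt, P-Akt Ser473, STAT-3, caspase-3, PARP, cyclin D, cyclin A, Bcl-xL, Bak, Bid, Bim), then HRP secondary and ECL detection. GAPDH as loading control.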"}}, "note": "Activity calls are given as the source filed them. The rule behind the calls is not given here.", "data": [{"smiles": "CC(=O)O[C@H]1CC[C@]2(C)[C@H]3CC[C@@H]4[C@H]5[C@H](c6cc7c(c(-c8ccccc8)c6)C(=O)N(c6cc[nH]n6)C7=O)CC[C@]5(C(=O)O)CC[C@@]4(C)[C@]3(C)CC[C@H]2C1(C)C", "values": [{"measurement": "IC50", "setting": "CCRF-CEM [1]", "result": 5.13, "unit": "µM"}, {"measurement": "IC50", "setting": "[2]", "result": 13.3, "unit": "µM"}, {"measurement": "IC50", "setting": "A549", "result": 18.9, "unit": "µM"}, {"measurement": "remaining at 0.25 h, 2 µM", "setting": "[3]", "result": 97, "unit": "%"}, {"measurement": "remaining at 1 h, 2 µM", "setting": "[4]", "result": 92, "unit": "%"}, {"measurement": "remaining at 0.25 h, 2 µM", "setting": "[5]", "result": 99, "unit": "%"}, {"measurement": "Activity", "setting": "CCRF-CEM [6]", "result": 92.8, "unit": "%"}, {"measurement": "Activity", "setting": "CCRF-CEM [7]", "result": 86.5, "unit": "%"}, {"measurement": "Activity", "setting": "CCRF-CEM [8]", "result": 7.9, "unit": "%"}, {"measurement": "Activity", "setting": "CCRF-CEM [9]", "result": "Active; Slight Increased Activity Observed"}, {"measurement": "inhibition (INH)", "setting": "CCRF-CEM [10]", "result": 23.6, "unit": "%"}, {"measurement": "Activity", "setting": "CCRF-CEM [11]", "result": "Active"}]}]}
